Assay results: ChEMBL document CHEMBL1914336, “Use of the hydantoin isostere to produce inhibitors showing selectivity toward the vesicular glutamate transporter versus the obligate exchange transporter system x(c)(-)” (Bioorg Med Chem Lett, 2011)

Tests used:
Rattus norvegicus [1] = organism: Rattus norvegicus; assay: Inhibition of VGLUT in rat synaptic vesicles assessed as glutamate uptake at 5 mM relative to control; set-up: scale not given: the % may be the effect or the level left
Outline: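 Rat brain synaptic vesicles were isolated and VGLUT-mediated uptake of 250 μM L-glutamate was measured with inhibitor at 5 mM. Uptake was corrected for non-specific uptake, normalized to protein content and expressed as % of control.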

[2] = biological target: T1, Cystine/glutamate transporter (Homo sapiens) (UniProt Q9UPY5); assay: Inhibition of cystine/glutamate transporter in human SNB19 cells assessed as [3H]glutamate uptake at 500 uM; type: cell-based; set-up: scale not given: the % may be the effect or the level left; conditions: SNB-19
T1 sequence (whole entry): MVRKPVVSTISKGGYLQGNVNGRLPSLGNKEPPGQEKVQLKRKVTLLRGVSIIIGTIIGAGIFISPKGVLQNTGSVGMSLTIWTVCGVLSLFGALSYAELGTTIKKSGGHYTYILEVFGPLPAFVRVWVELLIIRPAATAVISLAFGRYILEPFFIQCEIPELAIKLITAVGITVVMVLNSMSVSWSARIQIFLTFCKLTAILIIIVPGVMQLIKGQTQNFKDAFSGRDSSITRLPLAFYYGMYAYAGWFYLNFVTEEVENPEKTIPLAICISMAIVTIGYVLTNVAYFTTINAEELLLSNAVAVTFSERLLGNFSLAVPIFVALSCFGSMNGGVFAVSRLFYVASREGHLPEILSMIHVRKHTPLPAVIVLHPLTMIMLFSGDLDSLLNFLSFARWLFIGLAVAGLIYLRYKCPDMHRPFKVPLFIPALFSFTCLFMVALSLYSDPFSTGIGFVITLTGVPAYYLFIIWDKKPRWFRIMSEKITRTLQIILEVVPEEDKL
Outline: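 SNB19 glioma cells were kept under Na-free conditions and system xc−-mediated uptake of 100 μM L-glutamate was measured with inhibitor at 500 μM. Uptake was corrected for non-specific uptake and normalized to protein content.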

[3] = biological target: Excitatory amino acid transporter 2 (Homo sapiens) (UniProt P43004); assay: Inhibition of EAAT2-mediated D-aspartate transport at 100 uM
Excitatory amino acid transporter 2 (Homo sapiens), sequence (P43004 whole entry, the tested form may be a part): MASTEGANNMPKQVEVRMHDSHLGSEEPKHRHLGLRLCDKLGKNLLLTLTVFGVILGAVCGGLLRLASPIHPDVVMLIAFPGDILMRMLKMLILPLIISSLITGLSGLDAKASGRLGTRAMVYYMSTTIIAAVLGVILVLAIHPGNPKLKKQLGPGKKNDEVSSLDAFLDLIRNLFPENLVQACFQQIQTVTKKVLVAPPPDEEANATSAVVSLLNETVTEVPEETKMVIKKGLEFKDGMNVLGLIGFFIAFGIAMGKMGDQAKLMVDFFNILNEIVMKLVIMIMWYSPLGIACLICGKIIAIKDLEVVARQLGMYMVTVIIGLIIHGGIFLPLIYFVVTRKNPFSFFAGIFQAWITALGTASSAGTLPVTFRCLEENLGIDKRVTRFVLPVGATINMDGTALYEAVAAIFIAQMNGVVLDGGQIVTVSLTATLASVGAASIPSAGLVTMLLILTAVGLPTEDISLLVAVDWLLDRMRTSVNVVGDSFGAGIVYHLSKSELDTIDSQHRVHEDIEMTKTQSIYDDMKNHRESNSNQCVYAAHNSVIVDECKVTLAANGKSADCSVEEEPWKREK
Outline: (§1)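 Transport by EAAT1, EAAT2 or EAAT3 was measured with 25 μM D-aspartate as substrate and inhibitor present at 100 μM.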

[4] = biological target: Excitatory amino acid transporter 1 (Homo sapiens) (UniProt P43003); assay: Inhibition of EAAT1-mediated D-aspartate transport at 100 uM; outline: as §1
Excitatory amino acid transporter 1 (Homo sapiens), sequence (P43003 whole entry, the tested form may be a part): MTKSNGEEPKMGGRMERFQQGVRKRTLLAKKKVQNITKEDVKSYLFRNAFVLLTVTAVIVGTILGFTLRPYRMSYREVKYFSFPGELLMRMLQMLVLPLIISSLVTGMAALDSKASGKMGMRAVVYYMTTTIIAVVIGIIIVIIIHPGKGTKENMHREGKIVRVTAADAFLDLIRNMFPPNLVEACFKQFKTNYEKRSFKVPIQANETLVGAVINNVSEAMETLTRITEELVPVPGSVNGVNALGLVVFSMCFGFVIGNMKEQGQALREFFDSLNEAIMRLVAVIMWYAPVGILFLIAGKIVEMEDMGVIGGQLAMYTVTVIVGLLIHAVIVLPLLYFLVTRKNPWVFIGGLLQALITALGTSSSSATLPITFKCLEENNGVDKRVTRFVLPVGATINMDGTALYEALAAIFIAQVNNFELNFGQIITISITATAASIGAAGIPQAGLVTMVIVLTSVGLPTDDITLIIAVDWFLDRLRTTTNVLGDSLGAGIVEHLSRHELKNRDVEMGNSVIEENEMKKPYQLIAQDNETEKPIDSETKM

[5] = Inhibition of VGLUT in rat synaptic vesicles assessed as inhibition of glutamate uptake
Outline: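 Dose–response for VGLUT inhibition in synaptic vesicles isolated from rat brain, using 250 μM L-glutamate as substrate. Uptake was corrected for non-specific uptake and normalized to protein; IC50 was taken from the dose curve.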

[6] = biological target: Excitatory amino acid transporter 3 (Homo sapiens) (UniProt P43005); assay: Inhibition of EAAT3-mediated D-aspartate transport at 100 uM
Excitatory amino acid transporter 3 (Homo sapiens), sequence (P43005 whole entry, looked up, the tested form may be a part): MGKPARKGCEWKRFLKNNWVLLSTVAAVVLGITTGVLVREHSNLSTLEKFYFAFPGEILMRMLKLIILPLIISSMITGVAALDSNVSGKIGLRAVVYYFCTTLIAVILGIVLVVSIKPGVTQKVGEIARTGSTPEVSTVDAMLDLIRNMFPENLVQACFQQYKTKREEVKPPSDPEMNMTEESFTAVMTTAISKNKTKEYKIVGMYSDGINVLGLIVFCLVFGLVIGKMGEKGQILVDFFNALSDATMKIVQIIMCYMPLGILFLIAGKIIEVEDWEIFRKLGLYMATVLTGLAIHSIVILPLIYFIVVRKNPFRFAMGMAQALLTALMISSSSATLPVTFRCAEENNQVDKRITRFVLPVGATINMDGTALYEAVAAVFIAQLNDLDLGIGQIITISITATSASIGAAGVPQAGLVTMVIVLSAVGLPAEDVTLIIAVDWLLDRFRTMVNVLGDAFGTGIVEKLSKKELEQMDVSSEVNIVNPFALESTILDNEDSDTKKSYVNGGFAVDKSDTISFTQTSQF

Rattus norvegicus [7] = organism: Rattus norvegicus; assay: Inhibition of VGLUT in rat synaptic vesicles assessed as glutamate uptake at 500 uM relative to control; set-up: scale not given: the % may be the effect or the level left

Compound | Activity (Rattus norvegicus [1]) [%] | Activity [2] [%] | also measured
O=C1NC(=O)C(c2csc3ccccc23)N1 (stereo not given) | 79 | 118 | –
O=C1NC(=O)C(c2cccnc2)N1 (stereo not given) | 111 | 95 | –
CN(C)c1ccc(C2NC(=O)NC2=O)cc1 (stereo not given) | 23 | 87 | –
O=C1NC(=O)C(c2ccc(C3NC(=O)NC3=O)s2)N1 (stereo not given) | 6 | 51 | inhibition [3]: < 12%; inhibition [4]: < 12%; IC50 [5]: 511 µM; inhibition [6]: < 12%
Nc1c(/N=N/c2ccc(-c3ccc(/N=N/c4cc(S(=O)(=O)O)c5ccccc5c4N)cc3)cc2)cc(S(=O)(=O)O)c2ccccc12 | 0 | 82 | Activity (Rattus norvegicus [7]): 31%
O=C1NC(=O)C(c2c3ccccc3cc3ccccc23)N1 (stereo not given) | 81 | 81 | –
O=Cc1ccc(C2NC(=O)NC2=O)s1 (racemic) | 5 | 49 | inhibition [3]: < 12%; inhibition [4]: < 12%; IC50 [5]: 355 µM; inhibition [6]: < 12%
O=C1NC(c2cccc3ccccc23)C(=O)N1CCCCN1C(=O)NC(c2cccc3ccccc23)C1=O (stereo not given) | 74 | 92 | –
Cc1cc(C2NC(=O)NC2=O)sc1C (stereo not given) | 93 | 87 | –
O=C1NC(=O)C(Cc2ccccc2)N1 (stereo not given) | 80 | 53 | –
O=C1NC(=O)C(c2ccc(Br)s2)N1 (stereo not given) | 75 | 65 | –
O=C1NC(=O)C(c2c[nH]cn2)N1 (stereo not given) | 103 | 82 | –
Cc1ccc(C2NC(=O)NC2=O)s1 (stereo not given) | 76 | 66 | –
O=C1NC(c2cccc3ccccc23)C(=O)N1CCCN1C(=O)NC(c2cccc3ccccc23)C1=O (stereo not given) | 97 | 80 | –
O=C1NC(=O)C(c2ccc(-c3cccs3)s2)N1 (stereo not given) | 87 | 85 | –
O=C1NC(=O)C(c2ccc(-c3ccc(C(=O)O)cc3)cc2)N1 (stereo not given) | 37 | 104 | –
CN(C)c1ccc(/C=C/C2NC(=O)NC2=O)cc1 (stereo not given) | 63 | 90 | –
COC(=O)c1ccc(-c2ccc(C3NC(=O)NC3=O)cc2)cc1 (stereo not given) | 95 | 93 | –
O=C1NC(=O)C(c2ccc(S(=O)(=O)O)cc2S(=O)(=O)O)N1 (racemic) | 11 | 100 | –
O=C1NC(=O)C(c2cccc3ccccc23)N1 (stereo not given) | 91 | 83 | –
O=C1NC(=O)C(c2ccccc2S(=O)(=O)O)N1 (stereo not given) | 121 | 100 | –
O=C1NC(=O)C(c2ccc(C3NC(=O)NC3=O)cc2)N1 (stereo not given) | 78 | 85 | –
N[C@@H](CS)C(=O)O | 90 | 22 | –
